Among the data in ChEMBL document CHEMBL1124245, “Investigation of the structural parameters involved in the mu and delta opioid receptor discrimination of linear enkephalin-related peptides” (J Med Chem, 1988) are Ki, IC50 and dose values, retold here.

In general, Ki refers to the dissociation constant of the complex between target and ligand, obtained from inhibition or displacement. Higher therefore signals a looser hold on the target. Usually IC50 stands for the concentration that inhibits the measured activity by half.

Numbered stars: 1 amine (or outer) side, 2 acyl side, 3 side chain; on linkers, the order of the positions; unused ones are H or OH. Square brackets hold non-standard residues; d marks the D form. Peptide text beside a SMILES is read from it. X1 = CC[C@H](O)[C@H](N[*:1])C(=O)[*:2]; azaGly = NNC(=O)O Where only a bound is given, the exact number is not on record here.

Test [1] addresses Mu-type opioid receptor (Rattus norvegicus, UniProt P33535). The experiment in a line: Inhibition of [3H]DAGO binding to mu 1 opioid receptor in rat brain membranes. The test is classed as cell membranes. In short, it runs like this:
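Rat brain membranes, 0.6–0.7 mg protein, in 50 mM Tris-HCl pH 7.4 with 1 nM [3H]DAGO. Incubated 40 min at 35 °C, then filtered and washed with cold buffer. Bound radioactivity counted by scintillation. Nonspecific binding taken with 10 µM levorphanol, triplicates. Nine unlabeled-ligand concentrations, Hill-plot fit, Ki by Cheng-Prusoff. Three to six independent determinations.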

The target of test [2] is T1, Delta-type opioid receptor (Rattus norvegicus, UniProt P33533). Put plainly: Inhibition of [3H]DSLET binding to delta 1 opioid receptors in rat brain membranes. The format is cell membranes.
T1 sequence (P33533 whole entry): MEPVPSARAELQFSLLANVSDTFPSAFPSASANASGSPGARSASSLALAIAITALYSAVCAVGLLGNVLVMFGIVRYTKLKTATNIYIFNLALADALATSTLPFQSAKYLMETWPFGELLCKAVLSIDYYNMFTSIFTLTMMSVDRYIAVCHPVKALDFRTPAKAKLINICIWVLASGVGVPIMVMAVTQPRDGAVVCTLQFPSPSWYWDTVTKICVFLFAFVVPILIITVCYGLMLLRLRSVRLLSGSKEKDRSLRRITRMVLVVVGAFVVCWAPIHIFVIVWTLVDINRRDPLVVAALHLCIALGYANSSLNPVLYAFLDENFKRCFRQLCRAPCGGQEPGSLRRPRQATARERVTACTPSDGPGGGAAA
Test [3] addresses Opioid receptors; mu & delta (Homo sapiens, UniProt P41143+P35372). The experiment in a line: Inhibition of electrically evoked contraction of guinea pig ileum (myenteric plexus;longitudinal muscle)[agonist action at mu 1 opioid receptors) and inhibition of electrically evoked contraction of mouse vas deferens (agonist action at delta 1 opioid receptor). The test is classed as functional, tissue-based.

The target of test [4] is Mu-type opioid receptor (Cavia porcellus, UniProt P97266). The experiment in a line: Inhibition of electrically evoked contraction of guinea pig ileum (myenteric plexus:longitudinal muscle preparation) by agonist action at mu 1 opioid receptors. The format is functional, tissue-based. An outline of the steps:
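Electrically stimulated guinea pig ileum twitch. IC50 for half-maximal inhibition taken from six to eight log dose-response curves, six concentrations each. [Met]enkephalin IC50 measured on the same preparation. Agonist IC50 multiplied by the mean [Met]enkephalin IC50 divided by that assay's [Met]enkephalin IC50.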

The species named for test [5] is Mus musculus. Put plainly: Inhibitory activity after protection from beta-CNS-induced inactivation in MVD. The format is functional.
Test [6] is filed under the species Mus musculus. Put plainly: Inhibitory activity before protection from beta-CNS-induced inactivation in MVD. The test is classed as functional.
Test [7] relates to Mus musculus. The experiment in a line: Analgesic potency in mice after icv injection and 10 min before exposing to hot plate. The test is classed as functional. In short, it runs like this:
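Albino mice, 24–28 g, given drug icv by hand (10 µL, modified 30-gauge needle). Jump latency timed on a 55 ± 0.2 °C hot plate 10 min later, experimenter blind. Cut-off 180 s = 100% analgesia. Percent analgesia = (Tt−Tc)/(180 s−Tc). 10 mice per point. AD50 and 95% confidence limits by Litchfield–Wilcoxon.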

Test [8] deals with T1, Delta-type opioid receptor. The experiment in a line: Ability to inhibit the binding of [3H]DSLET to Opioid receptor delta 1 in rat brain membranes. The format is cell membranes.

Sequence of Mu-type opioid receptor (Cavia porcellus, UniProt P97266) (P97266 whole entry): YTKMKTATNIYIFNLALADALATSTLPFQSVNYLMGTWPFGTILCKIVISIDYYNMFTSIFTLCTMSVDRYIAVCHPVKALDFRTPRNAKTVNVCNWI
Sequence of Mu-type opioid receptor (Rattus norvegicus, UniProt P33535) (P33535 whole entry): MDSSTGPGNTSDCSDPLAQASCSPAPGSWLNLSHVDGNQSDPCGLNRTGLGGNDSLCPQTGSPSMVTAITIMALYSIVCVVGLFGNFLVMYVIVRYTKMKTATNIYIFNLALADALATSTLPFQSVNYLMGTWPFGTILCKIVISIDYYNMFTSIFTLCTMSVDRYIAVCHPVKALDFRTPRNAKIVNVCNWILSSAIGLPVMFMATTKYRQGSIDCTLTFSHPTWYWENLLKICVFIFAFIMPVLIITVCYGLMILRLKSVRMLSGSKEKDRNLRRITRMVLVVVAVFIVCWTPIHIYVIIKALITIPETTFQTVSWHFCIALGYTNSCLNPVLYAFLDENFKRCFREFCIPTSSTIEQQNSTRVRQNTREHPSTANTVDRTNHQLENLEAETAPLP

Consider `CCN(C(=O)CNC(=O)[C@@H](C)NC(=O)[C@@H](N)Cc1ccc(O)cc1)C(C)CC(C)C` (stereo partly specified), for which the results for the Ki in test [1] and in test [2] were 35.5 nM and 3450 nM, respectively. Also, the IC50 in test [3] turned out to be 1800 nM; in test [4], 216 nM.
Regarding `CC(C)C[C@H](NC(=O)[C@H](Cc1ccccc1)NC(=O)CNC(=O)[C@@H](CO)NC(=O)[C@@H](N)Cc1ccc(O)cc1)C(=O)N[C@H](C(=O)O)[C@@H](C)O`, the IC50 in test [5] (Mus musculus) turned out to be 0.65 nM; in test [6] (Mus musculus), 0.38 nM; in test [4], 406 nM. For the same compound, the affinity in test [2], expressed as Ki, was 4.8 nM. Moreover, the dose in test [7] is 130 pmol/mouse.
For `CC(C)C[C@H](NC(=O)[C@H](Cc1ccccc1)NC(=O)CNC(=O)[C@H](NC(=O)[C@@H](N)Cc1ccc(O)cc1)[C@H](C)O)C(=O)N[C@@H](CO)C(=O)O`, the Ki in test [1] was found to be 41.9 nM; in test [2], 4.18 nM. The IC50 worked out at 0.25 nM in test [3] and 99 nM in test [4].
With `CC(C)C[C@H](NC(=O)[C@H](Cc1ccccc1)NC(=O)CNC(=O)[C@H](NC(=O)[C@@H](N)Cc1ccc(O)cc1)[C@H](C)O)C(=O)N[C@H](C(=O)O)[C@@H](C)O` [listing 1 of 2 here], the IC50 is 0.22 nM in test [5], 0.13 nM in test [6], 0.15 nM in test [3] and 460 nM in test [4]. Moreover, in test [1], the Ki was 25.3 nM.
With `CC(C)C[C@H](NC(=O)[C@H](Cc1ccccc1)NC(=O)CNC(=O)[C@H](NC(=O)[C@@H](N)Cc1ccc(O)cc1)[C@H](C)O)C(=O)N[C@H](C(=O)O)[C@@H](C)O` [listing 2 of 2 here], the dose in test [7] was 50 pmol/mouse.
In the case of `CC(C)C[C@H](NC(=O)[C@H](CC(C)C)NC(=O)[C@H](Cc1ccccc1)NC(=O)CNC(=O)[C@H](NC(=O)[C@@H](N)Cc1ccc(O)cc1)[C@H](C)O)C(=O)O`, the results for the Ki in test [1] and in test [2] were 38 nM and 2.65 nM, respectively. Besides, the IC50 amounted to 0.41 nM in test [3] and 260 nM in test [4].
`CC(C)CC(C)NC(=O)CNC(=O)[C@H](C)NC(=O)[C@@H](N)Cc1ccc(O)cc1` (stereo partly specified): the values for the IC50 entry in test [3] and in test [4] were “>= 50000 nM” and at least 50000 nM, respectively.
Take `CC(C)CC(C)NC(=O)CNC(=O)[C@@H](CO)NC(=O)[C@@H](N)Cc1ccc(O)cc1` (stereo partly specified): the Ki is 43 nM in test [1] and 1370 nM in test [2]. Moreover, the IC50 in test [3] is 990 nM; in test [4], 718 nM.
The corresponding values for `CC(C)CC(C)NC(=O)CNC(=O)[C@@H](COC(C)(C)C)NC(=O)[C@@H](N)Cc1ccc(O)cc1` (stereo partly specified) are 13.7 nM, 39 nM, 105 nM and 111 nM.
Take `CC(C)C[C@H](NC(=O)[C@H](Cc1ccccc1)NC(=O)CNC(=O)[C@H](NC(=O)[C@@H](N)Cc1ccc(O)cc1)[C@H](C)O)C(=O)N1C[C@H](O)C[C@H]1C(=O)O`: the Ki was 43.8 nM in test [1] and 7.6 nM in test [2]. The compound further had a dose in test [7] of 252 pmol/mouse. Moreover, the IC50 was found to be 1.1 nM in test [3] and 88 nM in test [4].
In the case of `CC(C)CCNC(=O)CNC(=O)[C@@H](C)NC(=O)[C@@H](N)Cc1ccc(O)cc1`, the values for the inhibitory constant (Ki) in test [1] and in test [2] were 10 nM and 1020 nM, respectively. In addition, the concentration for half-maximal inhibition (IC50) in test [3] was 3410 nM; in test [4] it was 323 nM.
Regarding `CC(C)C[C@H](NC(=O)[C@H](CC(C)C)NC(=O)[C@H](Cc1ccccc1)NC(=O)CNC(=O)[C@@H](CO)NC(=O)[C@@H](N)Cc1ccc(O)cc1)C(=O)O`, the inhibitory constant (Ki) is 158 nM in test [1] and 9.12 nM in test [2]. In test [7], this compound came in with a dose of 610 pmol/mouse. In addition, the IC50 in test [3] worked out at 2.45 nM; in test [4], 257 nM.
Turning to `CSCC[C@@H](NC(=O)[C@@H](N)Cc1ccc(O)cc1)C(=O)NCC(=O)NCCC(C)C`, the figures for the Ki in test [1] and in test [2] were 15 nM and 600 nM, respectively. Further, the IC50 is 733 nM in test [3] and 154 nM in test [4].
As to `CC(C)CC(C)NC(=O)CNC(=O)C(C)(C)NC(=O)[C@@H](N)Cc1ccc(O)cc1` (stereo partly specified), the Ki in test [1] came to 171 nM; in test [2], 6880 nM. Besides, the values for the IC50 in test [3] and in test [4] were 4720 nM and 1850 nM, respectively.
Taken in the same sequence, the figures for `CC(C)C[C@@H](C(=O)N[C@H](C(=O)O)[C@@H](C)O)N(C)C(=O)[C@H](Cc1ccccc1)NC(=O)CNC(=O)[C@H](NC(=O)[C@@H](N)Cc1ccc(O)cc1)[C@H](C)O` were 157 nM, 30.7 nM, 1.33 nM and 224 nM.
The corresponding values for `CC(C)C[C@@H](C(=O)NCCO)N(C)C(=O)CNC(=O)[C@@H](C)NC(=O)[C@@H](N)Cc1ccc(O)cc1` are 116 nM, 3810 nM, 3180 nM and 379 nM.
The corresponding values for `CC(C)CC(C)NC(=O)CNC(=O)[C@@H](C)NC(=O)[C@@H](N)Cc1ccc(O)cc1` (stereo partly specified) are 17 nM, 480 nM, 1050 nM and 237 nM.
Take `CC[C@H](O)[C@H](NC(=O)[C@@H](N)Cc1ccc(O)cc1)C(=O)NCC(=O)N[C@@H](Cc1ccccc1)C(=O)N[C@@H](CC(C)C)C(=O)N[C@H](C(=O)O)[C@@H](C)O` (H-Y[X1]GFLT-OH): the figures for the Ki in test [1] and in test [2] were 16 nM and 2.2 nM, respectively. Besides, the results for the half-maximal inhibitory concentration (IC50) in test [3] and in test [4] were 0.05 nM and 21.3 nM, respectively.
The corresponding values for `CC(C)C[C@H](NC(=O)[C@H](Cc1ccccc1)NC(=O)CNC(=O)NNC(=O)[C@@H](N)Cc1ccc(O)cc1)C(=O)N[C@H](C(=O)O)[C@@H](C)O` (H-Y[azaGly]GFLT-OH) are 9790 nM, 395 nM, 38 nM and 14000 nM.
With `CC(C)C[C@@H](NC(=O)[C@H](Cc1ccccc1)NC(=O)CNC(=O)[C@@H](C)NC(=O)[C@@H](N)Cc1ccc(O)cc1)C(=O)O` [DADLE], the dose in test [7] came to 12 pmol/mouse.
For `C[C@@H](NC(=O)[C@@H](N)Cc1ccc(O)cc1)C(=O)NCC(=O)N(C)[C@@H](Cc1ccccc1)C(=O)NCCO` [DAMGO], the IC50 in test [5] (Mus musculus) is 2400 nM; in test [6] (Mus musculus) it was 100 nM; in test [4], 11.5 nM. Further, the affinity in test [8] corresponds to a Ki of 700 nM. For the same compound, the dose in test [7] is 1 pmol/mouse.
